Values after ≈ are worked out from the molar mass of the structure shown. Active and inactive are the calls of the source. The rule behind the calls is not given here.
Experiments:
Staphylococcus aureus [1] = experiment: Antibacterial activity against methicillin-resistant Staphylococcus aureus BAA-1707 assessed as bacterial growth inhibition incubated for 16 hrs by broth microdilution susceptibility test; type: functional
Summary of the method: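 CLSI broth microdilution with 11 twofold dilutions (0.05–50 μM). About 10^5 cells per well from a log-phase culture. DMSO vehicle up to 0.5% v/v. At least three independent experiments.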

[2] = tested on: Mycobacterium tuberculosis; experiment: Antibacterial activity against Mycobacterium tuberculosis H37Ra ATCC 25177 assessed as bacterial growth inhibition incubated for 7 days by absorbance based analysis; type: functional; conditions: H37Ra ATCC 25177, 168 h, time 7 day
Summary of the method: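 H37Ra grown 2 weeks in Middlebrook 7H9, then diluted to OD600 0.01. Compounds added in twofold dilutions, final 0.024–50 μM, with 0.5% DMSO and streptomycin as positive control. Incubated 7 days at 37 °C. MIC is the lowest concentration with no growth, with OD600 recorded. At least three independent experiments.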

[3] = tested on: Mycobacterium tuberculosis; experiment: Antibacterial activity against Mycobacterium tuberculosis CDC1551 assessed as bacterial growth inhibition incubated for 5 days by luminescence based analysis; type: functional; conditions: CDC1551, 120 h, time 5 day
Summary of the method: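 Bioluminescent Mtb-lux CDC1551 reporter grown in Middlebrook 7H9 with 0.05% Tween 80, 10% OADC and kanamycin to OD600 0.4–0.8, then diluted to OD600 0.02. Added to twofold drug dilutions (0.003–200 μM). Incubated 5 days at 37 °C, 5% CO2. Luminescence read against 1% DMSO and 10 μM rifampicin controls to give % growth inhibition. MIC taken from a modified Gompertz fit.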

J774 = experiment: Cytotoxicity against mouse J774 cells assessed as reduction in cell viability […] by Alamar blue assay; type: toxicity, cell-based
Erythrocyte = experiment: Hemolytic activity against human RBC at 200 uM measured after 1 hr; type: toxicity, cell-based
Summary of the method: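 2% hRBCs exposed to compound at 200 μM final, added from DMSO stock, for 1 h at 37 °C. Supernatant OD read at 405 nm. Hemolysis normalized between DMSO (0%) and Triton X (100%); three independent experiments.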

Staphylococcus aureus [4] = experiment: Antibiofilm activity against methicillin-resistant Staphylococcus aureus BAA-1707 biofilms assessed as reduction of viable biofilm cells at MBEC measured by CBD assay; type: functional
Summary of the method: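 After the Calgary biofilm device assay, treated and untreated pegs were removed, sonicated 30 min in PBS and plated for CFU per peg. Log10 reduction of viable biofilm cells at the MBEC determined by comparison with untreated pegs. At least three independent experiments.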

Staphylococcus aureus [5] = experiment: Induction of iron starvation in methicillin-resistant Staphylococcus aureus BAA-1707 biofilms assessed as upregulation of isdB gene expression at 1 uM incubated for 4 hrs by RT-qPCR analysis; type: functional
Summary of the method: (§1)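 MRSA BAA-1707 grown in TSB with 0.5% glucose to OD600 ~0.8–1.0, then biofilms formed 20 h at 37 °C statically in gelatin-coated 24-well plates. Biofilms treated 4 h at 37 °C with compound (1 μM or 1/10 MBEC) or DMSO vehicle. RNA extracted; only RIN ≥7 samples used. One-step SYBR RT-qPCR; ΔCT normalised to ptaA. Three independent experiments.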

Staphylococcus aureus [6] = experiment: Induction of iron starvation in methicillin-resistant Staphylococcus aureus BAA-1707 biofilms assessed as upregulation of isdB gene expression at 1/10XMBEC incubated for 4 hrs by RT-qPCR analysis; type: functional; summary of the method: as §1
Enterococcus faecalis = experiment: Antibacterial activity against Enterococcus faecalis OG1RF ATCC 47077 infected in C57BL/6J mouse dorsal wound infection model assessed as reduction in bacterial load in wound administered topically once a day for 3 days; type: functional; conditions: time 3 day
Summary of the method: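 Female C57BL/6J mice, 7 weeks old. 3 mm dorsal punch wound infected with 20 μL of 6×10¹⁰ CFU/mL and covered with Tegaderm. From 24 h post-infection, PEG 400/PEG 3350 ointment or PEG vehicle applied topically once daily. Day 3 wounds excised, homogenized in PBS and plated on TSA with rifampicin and fusidic acid for CFU.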

Staphylococcus aureus [7] = experiment: Antibacterial activity against methicillin-resistant Staphylococcus aureus clinical isolate 1 assessed as bacterial growth inhibition; type: functional
Staphylococcus aureus [8] = experiment: Antibacterial activity against methicillin-resistant Staphylococcus aureus 129 assessed as bacterial growth inhibition; type: functional
[9] = tested on: Staphylococcus epidermidis; experiment: Antibiofilm activity against methicillin-resistant Staphylococcus epidermidis ATCC 35984 biofilms assessed as biofilm killing at 3.13 uM measured by CBD assay; type: functional

SMILES: Cc1cccc2nc3c(O)c(Br)c(Cl)c(Br)c3nc12
- MIC (Staphylococcus aureus [1]): 0.05 µM (≈ 0.0201 µg/mL)
- MIC [3]: 1.59 µM (≈ 0.64 µg/mL)
- IC50 (J774): > 200 µM
- Activity (Erythrocyte): <= 1%
- Activity (Staphylococcus aureus [4]): 2.55 log10CFU
- Activity (Staphylococcus aureus [5]): Active
- Activity (Staphylococcus aureus [6]): Active
- Activity (Enterococcus faecalis): 1.73 log10CFU
- MIC (Staphylococcus aureus [7]): 0.06 µM (≈ 0.0241 µg/mL)
- MIC (Staphylococcus aureus [8]): 0.06 µM (≈ 0.0241 µg/mL)
- Activity [9]: 99.999%
